We go through nine molecules from ChEMBL document CHEMBL3286393 (J Med Chem, 2014).

pIC50: −log10 of the molar value. The source made the active and inactive calls. The calls are words filed in the database; no cut-off is given here.

Test [1] concerns Radical scavenging activity. In words: Antioxidant activity assessed as DPPH free radical scavenging activity at 10 uM after 30 mins […] by spectrophotometric analysis. Format: functional. (In general: DPPH is a stable violet radical that fades when it is reduced.)
In a further test the test system is PBMC. The test is described as follows: Cytotoxicity against human PBMCs assessed as cell viability after 24 hrs by MTT assay. In kind it is cell-based. Summed up:
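Human PBMC (2 × 10⁵/well), 24 h exposure. MTT then 4 h at 37 °C in darkness. Formazan solubilized with 10% SDS in 20 mM HCl; absorbance 550 nm. Viability relative to untreated cells; IC50 derived.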
(Formazan colour is commonly taken as a measure of viable cells.)

Another test deals with LNCaP. In words: Cytotoxicity against human LNCAP cells assessed as cell viability after 24 hrs by MTT assay. Format: cell-based. Summed up: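 LNCaP seeded at 10⁴ cells/well and exposed 24 h. MTT added, then 4 h at 37 °C, 5% CO2, dark. Medium removed and formazan dissolved in DMSO; absorbance at 570 nm.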
In test [2] the target is T1, Prostaglandin G/H synthase 1 (Ovis aries) (UniProt P05979).
T1 sequence (whole entry): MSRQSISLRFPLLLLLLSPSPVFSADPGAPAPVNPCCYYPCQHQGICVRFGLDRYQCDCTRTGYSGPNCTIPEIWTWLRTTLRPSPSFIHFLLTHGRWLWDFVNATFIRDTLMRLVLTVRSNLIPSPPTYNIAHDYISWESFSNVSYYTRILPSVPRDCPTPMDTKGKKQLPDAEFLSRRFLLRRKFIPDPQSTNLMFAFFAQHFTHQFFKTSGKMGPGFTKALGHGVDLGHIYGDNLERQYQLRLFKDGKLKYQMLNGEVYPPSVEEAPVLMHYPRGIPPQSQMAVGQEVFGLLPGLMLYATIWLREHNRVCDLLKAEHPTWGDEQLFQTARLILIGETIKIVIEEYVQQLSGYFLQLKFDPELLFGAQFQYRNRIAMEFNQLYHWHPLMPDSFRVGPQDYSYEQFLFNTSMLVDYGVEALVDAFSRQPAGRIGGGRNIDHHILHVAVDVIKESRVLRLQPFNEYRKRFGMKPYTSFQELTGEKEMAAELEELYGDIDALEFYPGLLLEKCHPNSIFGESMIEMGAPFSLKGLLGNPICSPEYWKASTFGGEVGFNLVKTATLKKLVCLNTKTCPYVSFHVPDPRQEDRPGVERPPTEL
In words: Inhibition of purified ovine COX-1 assessed as residual activity by measuring formation of 12-HHT from arachidonic acid preincubated at 10 uM for 5 mins before substrate addition measured after 5 mins by HPLC analysis relative to control. Summed up: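 Purified ovine COX-1 (50 units) in 100 mM Tris pH 8 with 5 mM glutathione, 5 μM hemoglobin and 100 μM EDTA. Preincubated 5 min at 4 °C then 1 min at 37 °C. 5 μM arachidonic acid added; 12-HHT extracted after 5 min and measured by HPLC. Residual activity at 10 μM, three independent experiments.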

In test [3] the target is T2, Polyunsaturated fatty acid 5-lipoxygenase (Homo sapiens, UniProt P09917).
T2 sequence (P09917 whole entry): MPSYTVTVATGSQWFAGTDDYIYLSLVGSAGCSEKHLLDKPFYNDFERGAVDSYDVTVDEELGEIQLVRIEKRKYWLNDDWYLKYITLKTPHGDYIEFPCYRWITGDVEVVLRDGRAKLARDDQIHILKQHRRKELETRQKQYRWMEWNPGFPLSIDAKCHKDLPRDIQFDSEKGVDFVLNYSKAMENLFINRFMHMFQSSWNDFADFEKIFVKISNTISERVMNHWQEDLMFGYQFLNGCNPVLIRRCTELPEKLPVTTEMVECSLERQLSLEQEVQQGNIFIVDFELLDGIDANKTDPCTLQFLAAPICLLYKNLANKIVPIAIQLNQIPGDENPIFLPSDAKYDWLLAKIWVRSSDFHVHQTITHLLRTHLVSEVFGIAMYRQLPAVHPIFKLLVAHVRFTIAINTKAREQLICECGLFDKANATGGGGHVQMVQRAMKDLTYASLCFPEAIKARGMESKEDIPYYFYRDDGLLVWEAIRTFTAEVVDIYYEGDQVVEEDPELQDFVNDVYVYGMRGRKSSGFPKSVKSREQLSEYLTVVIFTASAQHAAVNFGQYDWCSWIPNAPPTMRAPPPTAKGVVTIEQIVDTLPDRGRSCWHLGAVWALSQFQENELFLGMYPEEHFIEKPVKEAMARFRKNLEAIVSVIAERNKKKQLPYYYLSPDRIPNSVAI
In words: Inhibition of human recombinant 5-LO expressed in Escherichia coli Bl21 (DE3) using arachidonic acid as substrate preincubated for 10 mins measured after 10 mins by RP-HPLC analysis. Summed up:
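5-LO expressed from pT3-5LO in E. coli BL21(DE3), semi-purified on ATP-agarose, diluted in PBS with 1 mM EDTA and 1 mM ATP. Preincubated with compound 10 min at 4 °C, then 30 s at 37 °C. Started with 2 mM CaCl2 plus 20 μM arachidonic acid; 10 min at 37 °C; ice-cold methanol stop. Three to four experiments.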

The target of test [4] is Prostaglandin G/H synthase 1 (Homo sapiens, UniProt P23219). The test is described as follows: Inhibition of COX1-mediated PGE2 production in human platelets assessed as residual activity by measuring formation of 12-HHT from arachidonic acid preincubated at 10 uM for 5 mins measured after 5 mins by RP-HPLC analysis relative to control. Summed up: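 Washed human platelets, 10⁸/mL in PBS pH 7.4 with 1 mM CaCl2: 5 min compound preincubation at room temperature, then 1 min at 37 °C. Arachidonic acid 5 μM added; 5 min at 37 °C. 12-HHT extracted and measured by RP-HPLC.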
Sequence of Prostaglandin G/H synthase 1 (P23219 whole entry): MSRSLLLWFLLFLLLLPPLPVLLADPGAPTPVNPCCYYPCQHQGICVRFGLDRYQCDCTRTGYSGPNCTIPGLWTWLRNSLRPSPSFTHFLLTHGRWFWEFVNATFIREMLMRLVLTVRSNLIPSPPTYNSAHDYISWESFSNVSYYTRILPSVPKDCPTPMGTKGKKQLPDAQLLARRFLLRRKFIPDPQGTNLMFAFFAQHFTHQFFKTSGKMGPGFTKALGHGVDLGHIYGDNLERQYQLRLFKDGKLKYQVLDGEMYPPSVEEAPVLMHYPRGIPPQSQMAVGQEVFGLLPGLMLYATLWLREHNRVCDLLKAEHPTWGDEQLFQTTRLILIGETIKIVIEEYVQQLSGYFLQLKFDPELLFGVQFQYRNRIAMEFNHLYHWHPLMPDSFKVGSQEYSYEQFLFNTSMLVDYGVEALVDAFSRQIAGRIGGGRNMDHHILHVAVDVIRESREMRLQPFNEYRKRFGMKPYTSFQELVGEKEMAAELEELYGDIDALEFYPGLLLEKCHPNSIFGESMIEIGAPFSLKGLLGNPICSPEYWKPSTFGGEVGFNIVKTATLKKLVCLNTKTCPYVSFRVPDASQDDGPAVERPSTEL

For test [5], the target named is T3, Polyunsaturated fatty acid lipoxygenase ALOX12 (Homo sapiens) (UniProt P18054).
T3 sequence (whole entry): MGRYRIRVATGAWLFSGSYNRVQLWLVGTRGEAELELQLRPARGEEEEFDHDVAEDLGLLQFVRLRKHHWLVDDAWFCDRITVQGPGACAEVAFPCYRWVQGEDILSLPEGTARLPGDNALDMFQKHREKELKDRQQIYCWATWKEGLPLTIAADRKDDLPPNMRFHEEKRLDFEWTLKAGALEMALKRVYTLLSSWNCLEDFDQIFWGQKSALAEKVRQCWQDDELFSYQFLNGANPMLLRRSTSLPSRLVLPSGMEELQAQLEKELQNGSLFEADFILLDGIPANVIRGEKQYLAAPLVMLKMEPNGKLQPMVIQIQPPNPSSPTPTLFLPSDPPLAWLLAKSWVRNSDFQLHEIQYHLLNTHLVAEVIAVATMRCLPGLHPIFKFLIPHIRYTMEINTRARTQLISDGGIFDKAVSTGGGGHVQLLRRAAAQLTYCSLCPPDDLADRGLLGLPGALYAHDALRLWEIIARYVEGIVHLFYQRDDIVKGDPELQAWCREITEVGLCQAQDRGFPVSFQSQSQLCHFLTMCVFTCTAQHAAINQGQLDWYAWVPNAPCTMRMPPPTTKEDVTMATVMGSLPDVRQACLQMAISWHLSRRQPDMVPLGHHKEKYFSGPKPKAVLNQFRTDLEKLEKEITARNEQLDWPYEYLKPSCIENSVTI
In words: Inhibition of 12-LO in human neutrophils assessed as residual activity relative to control. As to conditions: for residual activity: values are per cent of control.

What is called pIC50 is the negative decadic logarithm of the IC50, by convention in mol/L. In general, residual activity refers to the activity still measured, relative to the control.

For the molecule `COc1cc(/C=C/c2cc(-c3ccc(O)c(OC)c3)[nH]n2)ccc1O`, the Activity in test [1] is 70.3%. For the same molecule, the values for the negative-log IC50 (pIC50) (with PBMC; in the test with LNCaP; in test [3]) were < 4.30, < 4.30 and 7.05, respectively. Also, the inhibition result in test [2] and in test [4] was “inactive” each time.

Turning to `COc1cc(/C=C/C(=O)CC(=O)/C=C/c2cc(CC=C(C)C)c(O)c(OC)c2)cc(CC=C(C)C)c1O`, the Activity in test [1] worked out at 57.9%. For the same molecule, the inhibition entry in test [5] and in test [4] was “inactive” throughout. The negative logarithm of the IC50 (pIC50) is < 4.30 with PBMC, < 4.30 with LNCaP and 6.15 in test [3].

For the molecule `COc1cc(/C=C/C(=O)/C=C/c2ccc(O)c(OC)c2)ccc1O`, the Activity in test [1] came out at 80.7%. The residual activity in test [5] is 70.1%. Besides, the negative logarithm of the IC50 (pIC50) with PBMC is 4.46; in the test on LNCaP, 5.00; in test [3], 6.10. For the same molecule, the inhibition entry in test [2] and in test [4] was “inactive” each time.

In the case of `COc1cc(/C=C/c2cc(/C=C/c3ccc(O)c(OC)c3)[nH]n2)ccc1O` [CURCUMIN PYRAZOLE], the Activity in test [1] stood at 59.6%. For the same molecule, the results for the negative logarithm of the IC50 (pIC50) (in the test with PBMC; in the test with LNCaP; in test [3]) were < 4.30, < 4.30 and 7.15, respectively. Moreover, the inhibition result in test [2] is “inactive”.

As to `COc1cc(CCC(=O)CC(=O)CCc2ccc(O)c(OC)c2)ccc1O` [TETRAHYDROCURCUMIN], the Activity in test [1] stood at 62.2%. In addition, the residual activity in test [5] was found to be 87.4%. Moreover, the negative-log IC50 (pIC50) in the test with PBMC was < 4.30; with LNCaP, < 4.30; in test [3], 5.49. Also, the inhibition result in test [2] and in test [4] was “inactive” throughout.

For the molecule `COc1cc(/C=C/C(=O)CC(=O)/C=C/c2ccc(O)c(OC)c2)ccc1O` [CURCUMIN], the Activity in test [1] was 63.9%. In addition, in test [5], the residual activity was 65%. The values for the pIC50 in the test on PBMC and with LNCaP were 4.46 and 4.44, respectively. Moreover, in test [2], the inhibition entry was “inactive”.

For the molecule `COc1cc(/C=C/c2cc(/C=C/c3cc(CC=C(C)C)c(O)c(OC)c3)[nH]n2)cc(CC=C(C)C)c1O`, the Activity in test [1] was determined as 57.3%. In addition, the residual activity in test [5] was 68.7%. Moreover, the pIC50 with PBMC was < 4.30; with LNCaP it was < 4.30; in test [3] it was 7.00. The inhibition result in test [2] and in test [4] was “inactive” in each case.

In the case of `COc1cc(/C=C/C(=O)/C=C/c2cc(CC=C(C)C)c(O)c(OC)c2)cc(CC=C(C)C)c1O`, the Activity in test [1] is 75.8%. The residual activity in test [5] came to 64.7%. Also, the pIC50 was < 4.30 in the test on PBMC, 4.36 with LNCaP and 6.30 in test [3]. For the same molecule, the inhibition result in test [4] was “inactive”.

As for `COc1cc(/C=C/C(=O)CC(=O)c2ccc(O)c(OC)c2)ccc1O`, the Activity in test [1] is 80.2%. In addition, the residual activity in test [5] came to 60.6%. Further, the negative logarithm of the IC50 (pIC50) in the test on PBMC was < 4.30; with LNCaP, < 4.30; in test [3], 5.64. Also, the inhibition entry in test [2] and in test [4] was “inactive” each time.
